According to ChEMBL document CHEMBL4219218, “P3-P4 ureas and reverse carbamates as potent HCV NS3 protease inhibitors: Effective transposition of the P4 hydrogen bond donor” (Bioorg Med Chem Lett, 2018):

Assays:
[1] = AUC in Sprague-Dawley rat plasma at 15 mg/kg administered intraduodenally as single dose measured at 4 hrs by LC/MS/MS method; type: ADME, organism-based; set-up: dose 15 mg/kg, time < 4 hr, route intraduodenal
Procedure, shortened: (§1)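 Single intraduodenal dose of 15 mg/kg to rats, n = 2. Plasma and liver exposure measured over a 4 h period, with a 4 h endpoint.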

[2] = Drug level in Sprague-Dawley rat liver at 15 mg/kg administered intraduodenally as single dose measured at 4 hrs by LC/MS/MS method; type: ADME, organism-based; conditions: read-out: Drug uptake; procedure, shortened: as §1

C=C[C@@H]1C[C@]1(NC(=O)[C@@H]1C[C@@H](Oc2nccc3cc(OC)ccc23)CN1C(=O)[C@@H](NC(=O)N[C@H](C(=O)O)C(C)(C)C)C(C)(C)C)C(=O)NS(=O)(=O)C1CC1
AUC at 4 h [1]: 91 ng·h/mL

C=C[C@@H]1C[C@]1(NC(=O)[C@@H]1C[C@@H](Oc2cc(-c3ccccc3)nc3cc(OC)ccc23)CN1C(=O)[C@@H](NC(=O)OC(C)(C)C)C(C)(C)C)C(=O)NS(=O)(=O)C1CC1
concentration at 4 h [2]: 7850 ng/g
AUC at 4 h [1]: 61 ng·h/mL

C=C[C@@H]1C[C@]1(NC(=O)[C@@H]1C[C@@H](Oc2cc(-c3ccccc3)nc3cc(OC)ccc23)CN1C(=O)[C@@H](OC(=O)NC(C)C)C(C)(C)C)C(=O)NS(=O)(=O)C1CC1
concentration at 4 h [2]: 430 ng/g

C=C[C@@H]1C[C@]1(NC(=O)[C@@H]1C[C@@H](Oc2cc(-c3ccccc3)nc3cc(OC)ccc23)CN1C(=O)[C@@H](NC(=O)NC(C)(C)C)C(C)(C)C)C(=O)NS(=O)(=O)C1CC1
concentration at 4 h [2]: 72 ng/g
AUC at 4 h [1]: 17 ng·h/mL

C=C[C@@H]1C[C@]1(NC(=O)[C@@H]1C[C@@H](Oc2nccc3cc(OC)ccc23)CN1C(=O)[C@@H](NC(=O)N[C@H](COC)C(C)(C)C)C(C)(C)C)C(=O)NS(=O)(=O)C1CC1
concentration at 4 h [2]: 838 ng/g
AUC at 4 h [1]: 3280 ng·h/mL

C=C[C@@H]1C[C@]1(NC(=O)[C@@H]1C[C@@H](Oc2nccc3cc(OC)ccc23)CN1C(=O)[C@@H](NC(=O)N[C@H](C(=O)OC(C)(C)C)C(C)(C)C)C(C)(C)C)C(=O)NS(=O)(=O)C1CC1
concentration at 4 h [2]: 4850 ng/g
AUC at 4 h [1]: 632 ng·h/mL

C=C[C@@H]1C[C@]1(NC(=O)[C@@H]1C[C@@H](Oc2cc(-c3ccccc3)nc3cc(OC)ccc23)CN1C(=O)[C@@H](OC(=O)NC1CCCC1)C(C)(C)C)C(=O)NS(=O)(=O)C1CC1
concentration at 4 h [2]: 3430 ng/g
AUC at 4 h [1]: 95 ng·h/mL

C=C[C@@H]1C[C@]1(NC(=O)[C@@H]1C[C@@H](Oc2nccc3cc(OC)ccc23)CN1C(=O)[C@@H](NC(=O)N[C@H](C(=O)N1CCN(c2ncccn2)CC1)C(C)(C)C)C(C)(C)C)C(=O)NS(=O)(=O)C1CC1
concentration at 4 h [2]: 87 ng/g
AUC at 4 h [1]: 1630 ng·h/mL

C=C[C@@H]1C[C@]1(NC(=O)[C@@H]1C[C@@H](Oc2cc(-c3ccccc3)nc3cc(OC)ccc23)CN1C(=O)[C@H]([C@@H](C)CC)N(C)C(=O)NC1CCCC1)C(=O)NS(=O)(=O)C1CC1
concentration at 4 h [2]: 1240 ng/g

C=C[C@@H]1C[C@]1(NC(=O)[C@@H]1C[C@@H](Oc2cc(-c3ccccc3)nc3cc(OC)ccc23)CN1C(=O)[C@H]([C@@H](C)CC)N(C)C(=O)NC(C)(C)C)C(=O)NS(=O)(=O)C1CC1
concentration at 4 h [2]: 1780 ng/g
AUC at 4 h [1]: 16 ng·h/mL

C=C[C@@H]1C[C@]1(NC(=O)[C@@H]1C[C@@H](Oc2cc(-c3ccccc3)nc3cc(OC)ccc23)CN1C(=O)[C@@H](OC(=O)NC(C)(C)C)C(C)(C)C)C(=O)NS(=O)(=O)C1CC1
concentration at 4 h [2]: 3770 ng/g
AUC at 4 h [1]: 82 ng·h/mL

C=C[C@@H]1C[C@]1(NC(=O)[C@@H]1C[C@@H](Oc2nccc3cc(OC)ccc23)CN1C(=O)[C@@H](NC(=O)NC(C)(C)C)C(C)(C)C)C(=O)NS(=O)(=O)C1CC1
concentration at 4 h [2]: 1110 ng/g
AUC at 4 h [1]: 497 ng·h/mL

C=C[C@@H]1C[C@]1(NC(=O)[C@@H]1C[C@@H](Oc2cc(-c3ccccc3)nc3cc(OC)ccc23)CN1C(=O)[C@@H](NC(=O)N(C)C(C)(C)C)C(C)(C)C)C(=O)NS(=O)(=O)C1CC1
concentration at 4 h [2]: 2600 ng/g
AUC at 4 h [1]: 32 ng·h/mL

C=C[C@@H]1C[C@]1(NC(=O)[C@@H]1C[C@@H](Oc2nccc3cc(OC)ccc23)CN1C(=O)[C@@H](NC(=O)OC(C)(C)C)C(C)(C)C)C(=O)NS(=O)(=O)C1CC1
concentration at 4 h [2]: 64700 ng/g
AUC at 4 h [1]: 7420 ng·h/mL
